Results on 84 variants are retold here after the RNAGym collection of RNA variant scans (doi:10.1038/s41586-018-0170-7).

To fix the notation:
B1: tRNA (parent)
chain: GUUCCGUUGGCGUAAUGGUAACGCGUCUCCCUCCUAAGGAGAAGACUGCGGGUUCGAGUCCCGUACGGAACG

This series covers variants of B1. Briefly: yeast fitness, log relative to wild type (ln ratio); higher = fitter; tRNA-Arg(CCU), competitive growth, 37 C, 1 M NaCl. The gist of the method: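 Fitness is the natural log of each genotype's generations divided by the wild type's. Generations were derived as OD-scaled log2 output/input frequency from 125 bp paired-end Illumina counts, weighting replicates by inverse variance. Pools of the tRNA-Arg(CCU) variant library, on a HIS3 centromeric plasmid in BY4742 lacking the chromosomal gene, grew ~6.5 generations (~26.5 h) in SC-HIS 1M NaCl at 37 °C after 4 generations in SC-HIS at 30 °C.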
Turning to G1A U2G G6U C46U A70G, the “yeast fitness (ln)” value was -0.282. For G1A U2G G6U C66U A69G A70U C71U, the “yeast fitness (ln)” value is -0.553. In the case of U2C A43C C46U A70U C71U it was -0.0761. Take G1A U2G G6U C27U C46U C66U A69G A70G: the “yeast fitness (ln)” value is -0.308. G1A U2G G6U C27U C46U C66U A69G A70U: the “yeast fitness (ln)” value is -0.339.

As to G1A U2G G6U C27U A43C C46U C66U A70U C71U, the “yeast fitness (ln)” value was -0.647. On to U2C A43C A69G A70U C71U, for which the “yeast fitness (ln)” value was -0.32.

For the variant G1A U2G G6U C27U A70U, the “yeast fitness (ln)” value is -0.265.

As to G1A U2G G6U C27U A70G, the “yeast fitness (ln)” value is -0.274. As for U2C A43C C46U C66A A70U C71U, the “yeast fitness (ln)” value is -0.169. As for G1A U2G G6U C66U A69G C71U, the figure is -0.375; as for G1A U2G G6U C27U A70U C71U, -0.305; as for G1A U2G G6U C27U A43C C66U A70G, -0.4. In the case of G1A U2G G6U C27U A43C C66U A70U, the “yeast fitness (ln)” value is -0.47. In the case of G1A U2G G6U C27U C66U A69G A70U C71U it was -0.407; in that of U2C A43C C46U A69G A70U C71U, -0.307; in that of U2C A43C A70U C71U, -0.102. In the case of G1A U2G G6U C27U C66U A69G A70G it was -0.333; in that of G1A U2G G6U C27U C66U A69G A70U, -0.307. Consider G1A U2G G6U C27U C46U C66A A70G C71U, for which the “yeast fitness (ln)” value is -0.239. U2C A43C C46U A69G A70G C71U: the “yeast fitness (ln)” value is -0.00607.

In the case of U2C A43C C46U, the “yeast fitness (ln)” value turned out to be 0.00393. In the case of G1A U2G G6U C27U C66U C71U it was -0.522.

In the case of G1A U2G G6U C46U C66A C71U, the “yeast fitness (ln)” value was -0.179. As for G1A U2G G6U C27U C66U A70G C71U, the figure is -0.325; as for G1A U2G G6U C27U A43C C46U C66U A69G A70U C71U, -0.434. As for G1A U2G G6U C27U C66U A70U, the figure is -0.386. As for G1A U2G G6U C27U C66U A70G, the “yeast fitness (ln)” value is -0.357. In the case of G1A U2G G6U C46U C66U A70U C71U it was -0.722; in that of G1A U2G G6U C46U C66U A69G A70U C71U, -0.441; in that of U2C A43C C46U C66A A69G A70G, -0.15. U2C A43C C46U C66A A69G A70U: the “yeast fitness (ln)” value is -0.0111.

As to G1A U2G G6U C66A A70U, the “yeast fitness (ln)” value was -0.329. As for G1A U2G G6U C27U C66U A69G A70G C71U, the “yeast fitness (ln)” value is -0.446. For G1A U2G G6U C27U A43C C46U C66U A69G A70G, the “yeast fitness (ln)” value is -0.476. In the case of G1A U2G G6U C27U A43C C46U C66U A69G A70U, the “yeast fitness (ln)” value was -0.451. In the case of G1A U2G G6U C27U C46U A69G C71U it was -0.26.

For the variant G1A U2G G6U C27U A69G C71U, the “yeast fitness (ln)” value is -0.274. On to G1A U2G G6U C46U, for which the “yeast fitness (ln)” value was -0.0886. As to G1A U2G G6U C27U C46U C66U, the “yeast fitness (ln)” value was -0.271. As for G1A U2G G6U C27U C46U C66A, the figure is -0.2; as for G1A U2G G6U C27U C46U A70U C71U, -0.242. In the case of G1A U2G G6U C27U C66U it was -0.38; in that of G1A U2G G6U C27U A69G A70G C71U, -0.448. For G1A U2G G6U C27U C46U C66U A69G A70U C71U, the “yeast fitness (ln)” value is -0.462.

Regarding G1A U2G G6U C27U A43C C66U A69G A70G, the “yeast fitness (ln)” value was -0.337. As for G1A U2G G6U C27U A43C C66U A69G A70U, the figure is -0.611. With G1A U2G G6U C66U, the “yeast fitness (ln)” value was -0.203. In the case of G1A U2G G6U C46U C66U A69G A70G C71U it was -0.244; in that of U2C A43C C46U C66A C71U, -0.1.

As for G1A U2G G6U C27U A43C C46U C66U A69G C71U, the “yeast fitness (ln)” value is -0.4. In the case of G1A U2G G6U C46U C71U, the “yeast fitness (ln)” value is -0.251. In the case of G1A U2G G6U C27U C46U C66U A70U C71U, the “yeast fitness (ln)” value was -0.334. Turning to U2C A43C A70G, the “yeast fitness (ln)” value was -0.00562. As to U2C A43C A70U, the “yeast fitness (ln)” value was -0.0907. U2C A43C C46U A69G A70U: the “yeast fitness (ln)” value was -0.144. Turning to U2C A43C C46U A69G A70G, the “yeast fitness (ln)” value is -0.0147. Take G1A U2G G6U C66U A70U C71U: the “yeast fitness (ln)” value was -0.351. In the case of G1A U2G G6U C27U A43C C66U C71U it was -0.518; in that of G1A U2G G6U C46U C66A A70G C71U, -0.511. In the case of G1A U2G G6U C27U A43C C66U A70G C71U it was -0.346. In the case of G1A U2G G6U C27U C66A A70G C71U it was -0.287; in that of U2C A43C, -0.0265; in that of G1A U2G G6U C46U C66A, -0.122. G1A U2G G6U C46U C66U: the “yeast fitness (ln)” value was -0.14.

For the variant G1A U2G G6U C27U C46U A69G A70G C71U, the “yeast fitness (ln)” value is -0.35. On to G1A U2G G6U C27U C46U C66U C71U, for which the “yeast fitness (ln)” value was -0.285. As for U2C A43C A69G A70G C71U, the figure is -0.0143; as for G1A U2G G6U C66U A70U, -0.211. In the case of G1A U2G G6U C66U A70G it was -0.199; in that of G1A U2G G6U C27U C46U C66U A70G, -0.437; in that of G1A U2G G6U C27U C46U C66U A70U, -0.236. As to U2C, the “yeast fitness (ln)” value turned out to be 0.0175. Take G1A U2G G6U C66U A69G A70G C71U: the “yeast fitness (ln)” value was -0.529.

As to G1A U2G G6U C27U A43C C66U A69G C71U, the “yeast fitness (ln)” value was -0.764. For G1A U2G G6U C27U C66A A70U, the “yeast fitness (ln)” value was -0.27. As for G1A U2G G6U C27U C66A A70G, the figure is -0.268; as for G1A U2G G6U C27U A43C C66A A70U, -0.212; as for U2C A43C C46U C66A A70G C71U, -0.0245. Regarding G1A U2G G6U C27U A43C C66A, the “yeast fitness (ln)” value was -0.171. As for G1A U2G G6U C46U C66A A70G, the figure is -0.258.

Regarding G1A U2G G6U C46U C66A A70U, the “yeast fitness (ln)” value was -0.234. As for G1A U2G G6U C46U A69G A70G C71U, the figure is -0.309; as for G1A U2G G6U C27U A43C C66A A69G A70G C71U, -0.461.
